Hits are enriched below; roughly 4.5% of the tested compounds scored in any of these assays.
TAAR1 ag: agonists of human TAAR1 | activation, % at 3 µM | actives 0.99% (n = 360,000) | Q96RJ0 | CHO RD-HGA16 TAAR1, Fluo-8 calcium fluorescence; vehicle wells 0%, saturating PEA agonist 100% | AID 624467;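 active = activation above the mean activation of all test compounds in the run plus 3 SD, cut at about 38% in these data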
Target sequence (Q96RJ0 whole entry, looked up): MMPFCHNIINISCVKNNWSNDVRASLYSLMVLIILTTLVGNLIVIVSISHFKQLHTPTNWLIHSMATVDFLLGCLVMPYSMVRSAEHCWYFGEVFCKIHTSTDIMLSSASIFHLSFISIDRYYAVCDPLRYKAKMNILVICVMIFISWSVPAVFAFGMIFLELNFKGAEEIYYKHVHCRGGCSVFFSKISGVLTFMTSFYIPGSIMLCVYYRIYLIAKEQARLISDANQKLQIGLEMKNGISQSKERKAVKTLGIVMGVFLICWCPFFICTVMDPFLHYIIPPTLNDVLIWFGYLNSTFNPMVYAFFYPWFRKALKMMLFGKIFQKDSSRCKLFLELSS
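System: CHO RD-HGA16 cells carrying human TAAR1 plus Gα16; Incubation: 17-24 h seeding, 75 min 37 °C dye, 30 min RT; Measured by: Fluo-8 fluorescence, 5 s baseline then 140 s kinetic read; Control set: DMSO and PEA EC100; Replication: single well for each compound.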
OX1R antag-1: blocks the human orexin 1 receptor; inhibition, % at 6.6 µM; O43613; OX1R-expressing cells, FRET antagonist read-out; AID 485270; actives 1.8% (n = 330,000); in the data active = inhibition mostly above about 38%, no sharp cut-off; inactive = mostly below about 40%
OX1R antag-2: antagonists of human orexin 1 receptor; O43613; CHO/OX1R cells, Fluo-8 calcium fluorescence, orexin A; inhibition, % at 5 µM; actives 0.43% (n = 330,000);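 active = inhibition above its plate's threshold, mean inhibition of all tested compounds on the plate plus 3 SD, cut at about 37% in these data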
GPR7 antagonist: human neuropeptides B/W receptor 1 antagonism; AID 1861; actives 1.1% (n = 290,000); GPR7-expressing cells, fluorescence antagonist assay; inhibition, % at 4.4 µM; P48145; in the data active = inhibition above about 16%, passing the limit was not always enough;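 also: cells stimulated with the agonist NPW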
Target sequence (P48145 whole entry, looked up): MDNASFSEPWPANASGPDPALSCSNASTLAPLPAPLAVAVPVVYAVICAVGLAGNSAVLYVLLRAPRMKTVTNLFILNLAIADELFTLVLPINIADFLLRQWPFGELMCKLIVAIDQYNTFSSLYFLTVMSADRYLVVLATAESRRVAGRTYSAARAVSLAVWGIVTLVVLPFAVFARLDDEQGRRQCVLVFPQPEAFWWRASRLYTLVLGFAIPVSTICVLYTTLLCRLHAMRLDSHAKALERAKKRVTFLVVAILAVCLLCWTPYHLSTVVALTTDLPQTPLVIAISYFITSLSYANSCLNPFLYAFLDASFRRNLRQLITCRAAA
CHO parental Ca: counter-screen for OX1R antagonists: effect in parental CHO cells; parental CHO-K1, ATP-induced calcium, Fluo-8 fluorescence; inhibition, % at 5.6 µM; actives 0.63% (n = 330,000);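 active = inhibition above that plate's mean sample inhibition plus 3 SD, cut at about 26% in these data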
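Test system: untransfected parental CHO cell line; also added: ATP stimulus; dosing: 5.6 µM, single dose; signal: calcium-sensitive Fluo-8 fluorescence; measure: percent inhibition of ATP-evoked calcium rise, normalized to controls; benchmarks: low control ATP plus DMSO, high control DMSO only; replication: one well per compound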
TAAR1 antag: human TAAR1 antagonism | Q96RJ0 | CHO RD-HGA16 TAAR1, Fluo-8 calcium fluorescence, antagonist | inhibition, % at 3 µM | actives 1.5% (n = 360,000);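 active = inhibition above a per-plate cutoff, the mean inhibition of test compounds on that plate plus 3 SD, cut at about 49% in these data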
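System: CHO RD-HGA16 cells bearing hTAAR1. Reagent: EC80 β-phenethylamine stimulus. Schedule: seeding 17-24 h prior, 75-min 37 °C, 30-min RT dye loading. Signal: Fluo-8 intracellular calcium dye fluorescence, real-time kinetic reads. Read-out: % inhibition from peak post-agonist over basal fluorescence ratio. Benchmarks: vehicle wells and EC80 agonist wells. Replicates: n of 1.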
Each line names hits and unclear results; the compound was inactive in the other large screens.

CCOc1ccc(/C=N/NC(=O)c2cc3c(OC)cccc3[nH]2)cc1	none
COc1ccc(CCNCc2ccccc2N2CCCC2)cc1	none
CCOC(=O)C1=C(C)Nc2ccccc2N=C1NC(=O)c1cc(C)on1	none (no result: GPR7 antagonist)
Cc1cccc2cc(C#N)c(NCCNS(=O)(=O)c3ccccc3)nc12	OX1R antag-1 58
Cc1ccc(S(=O)(=O)Oc2ccccc2/C=C2/SC(=O)NC2=O)cc1	OX1R antag-1 37.8
C#CCOCCOCCOCCNc1nc(N2CCN(C(=O)[C@H](CCC(=O)O)n3cc([C@@H](N)CCCCN)nn3)CC2)nc(N2CCN(C(=O)[C@H](CCCCN)n3cc([C@@H](N)CC(N)=O)nn3)CC2)n1	none (no result: GPR7 antagonist)
O=C(NCC1CCCO1)c1ccccc1S(=O)(=O)c1ccc([N+](=O)[O-])cc1 (stereo unspecified)	OX1R antag-1 76
O=C(CCN1CCN(c2ccccc2)CC1)N/N=C/c1ccc([N+](=O)[O-])o1	OX1R antag-1 71
CC1CCN(C(C(=O)Nc2ccc(C(C)C)cc2)c2ccc3c(c2)OCO3)CC1 (stereo unspecified)	CHO parental Ca 31
Cc1c(C(=O)Nc2ccc3c(c2)OCO3)oc2ccccc12	OX1R antag-1 73
O=C(c1ccccc1)N1CCN(c2ncnc3c2cnn3-c2ccccc2)CC1	none
O=C(Cc1ccccc1)NCc1ccc(-n2cccc2)cc1	TAAR1 ag 38
Cc1nn(-c2ccccc2)c(C)c1NC(=O)COC(=O)c1ccc(S(=O)(=O)C(F)F)cc1	TAAR1 antag 49 (no result: GPR7 antagonist)
CCS(=O)(=O)N1CCC(C(=O)Oc2ccc(C)c(C)c2)CC1	none
O=CNc1cc(-c2ccsc2)cn2c(-c3ccccc3)cnc12	TAAR1 antag 60 (no result: OX1R antag-1, OX1R antag-2, GPR7 antagonist, CHO parental Ca)
COc1ccc(N2C(=O)CC(Sc3n[nH]c(-c4ccccc4)n3)C2=O)cc1 (stereo unspecified)	none
CCC1(c2ccc(OC)cc2)NC(=O)N(CC(=O)c2ccc3c(c2)OCCO3)C1=O (stereo unspecified)	TAAR1 ag 38 (no result: GPR7 antagonist)
COc1ccc(C(=O)NCC2CCN(C(=O)C(=O)c3cc4ccccc4o3)CC2)cc1	none (no result: OX1R antag-1, OX1R antag-2, GPR7 antagonist, CHO parental Ca)
c1cnc2ncc3sccc3c2c1	CHO parental Ca 46
Cc1ccccc1C(=O)Oc1cccc(Nc2ncnc3ccccc23)c1	OX1R antag-1 81, OX1R antag-2 55, CHO parental Ca 61, TAAR1 antag 53
CCOc1ccc(Oc2c(/C=N/NC(N)=O)c(C)nn2-c2ccccc2)cc1	none
CCN(CCNC(=O)Nc1ccc(Cl)cc1)c1ccccc1	OX1R antag-1 118.3, OX1R antag-2 63.9, CHO parental Ca 55.2
Cc1ccc(NN2C(=O)C=C(c3ccc(Cl)cc3)C2=O)cc1	OX1R antag-2 73, CHO parental Ca 68, TAAR1 antag 58
CCC1(CCC(C)C)SC(N)=NC1=O (stereo unspecified)	none (no result: OX1R antag-1, OX1R antag-2, GPR7 antagonist, CHO parental Ca)
O=C(Nc1nc(-c2ccccc2)cs1)c1ccc(N2CCOCC2)c([N+](=O)[O-])c1	OX1R antag-1 80, CHO parental Ca 41 (no result: TAAR1 ag, TAAR1 antag)
CCOc1ccccc1NCc1cc(=O)oc2cc(C)ccc12	OX1R antag-1 47
NC1CCN(c2cccc(Cl)n2)CC1	none (no result: TAAR1 ag, GPR7 antagonist, TAAR1 antag)
O=C(CCN1C(=O)/C(=C/c2cccs2)SC1=S)Nc1ccc(O)cc1	none
Cc1cc(C(=O)CN2C(=O)NC3(CCCc4sccc43)C2=O)c(C)n1-c1ccc(Cl)cc1 (stereo unspecified)	OX1R antag-1 50
Cc1[nH]c2ccccc2c1SCCNC(=O)c1ccc(Br)o1	OX1R antag-1 66.0
O=C(CN1CCOCC1)NNc1c2ccccc2nc2ccccc12	none
COc1ccccc1C(=O)NCCn1ccc2ccccc21	OX1R antag-1 70
O=C(Nc1ccc(F)cc1)C1CCN(c2ncnc3c2nc2n3CCCCC2)CC1	CHO parental Ca 65
CCOC(=O)c1cc2c(C)n(-c3ccc(C)cc3)c(C)c2ccc1=O	OX1R antag-1 41
O=C(O)c1cccc(CN2C(=O)SC(Nc3ccccc3)C2=O)c1 (stereo unspecified)	none
CN(CC(=O)Nc1ccccc1Br)C(=O)c1cc(Cl)nc2ccccc12	none (no result: GPR7 antagonist)
Cc1cc(NC(=O)COC(=O)CNS(=O)(=O)c2c(F)cc(F)cc2Br)no1	none (no result: GPR7 antagonist)
CCCCN(C=O)c1c(CC)nc2c(OCc3ccccc3C)cccn12	none (no result: OX1R antag-1, OX1R antag-2, GPR7 antagonist, CHO parental Ca)
C=CCN=C1NC(c2ccc(C(F)(F)F)cc2)C(C(=O)OC)=C(C)N1C (stereo unspecified)	none (no result: OX1R antag-1, OX1R antag-2, GPR7 antagonist, CHO parental Ca)
O=C(c1ccc(S(=O)(=O)Nc2ccccc2F)cc1)N1CCN(c2ccccc2O)CC1	none (no result: GPR7 antagonist)
O=C1CN(S(=O)(=O)c2cccc(C(=O)O)c2)c2ccccc2N1	none
CC1(C(=O)N/N=C/c2ccc([N+](=O)[O-])o2)CC1(Br)Br (stereo unspecified)	OX1R antag-1 73
Cc1cc(C(=O)COC(=O)c2ccc(CO)cc2)c(C)n1CC1COc2ccccc2O1 (stereo unspecified)	TAAR1 antag 50
CCC1(c2ccccc2)NC(=O)N(CC(=O)N(CC(=O)Nc2ccccc2C(F)(F)F)Cc2ccco2)C1=O (stereo unspecified)	TAAR1 ag 44 (no result: GPR7 antagonist)
Cc1cc(C)c(N=C2CCCN2Cc2ccccc2)c(C#N)c1	CHO parental Ca 40
COC(=O)[C@]1(Cc2ccccc2)NC=C(C(=O)c2ccccc2)[C@@H]1c1cccs1	none (no result: OX1R antag-1, OX1R antag-2, GPR7 antagonist, CHO parental Ca)
CCNc1nc(-c2sc(NC(=O)C(C)(C)C)nc2C)c(-n2cc(-c3ccccc3)nn2)s1	TAAR1 antag 75 (no result: OX1R antag-1, OX1R antag-2, GPR7 antagonist, CHO parental Ca)
CCc1ccc2oc(-c3cccc(NC(=O)c4cccnc4)c3)nc2c1	TAAR1 antag 49
Cc1ccc(C2c3[nH]c4ccccc4c3C[C@H]3C(=O)N(c4ccccc4C(=O)N4CCC(C(=O)O)CC4)C(=O)N23)cc1 (stereo partly specified)	none
COc1ccccc1OCCSc1nnnn1-c1ccc(C)cc1	CHO parental Ca 40 (no result: GPR7 antagonist)
COCCn1c(SCC(=O)Nc2ccc3c(c2)OCCO3)nnc1-c1ccncc1	none (no result: GPR7 antagonist)
FC(F)Sc1ccc(NC(=S)NC(c2ccccc2)c2ccccc2)cc1	OX1R antag-1 41, CHO parental Ca 39
COc1ccc(C(=O)Oc2ccc3oc(=O)sc3c2)cc1	CHO parental Ca 57.0
Cc1cc([N+](=O)[O-])cc2c1-c1ncccc1C2=Nc1ccccc1	none
COc1cccc(-c2cc(C(=O)Nc3ccc(OC)c(OC)c3)no2)c1	OX1R antag-1 84
